Test [1] has as its target Histone-lysine N-methyltransferase, H3 lysine-79 specific (Homo sapiens) (UniProt Q8TEK3). Put plainly: Inhibition of N-terminal GST-tagged human DOT1L (1 to 416 residues) expressed in Escherichia coli at 1 uM using 3H-SAM as a substrate relative to control. The method in brief: (§1)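 Contracted 3H-SAM methyl-transfer scintillation proximity assay against a panel of methyltransferases; compound tested at 1 μM in duplicate; inhibition expressed as percent of control enzyme activity.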

Test [2] has as its target Histone-lysine N-methyltransferase, H3 lysine-36 specific (Homo sapiens) (UniProt Q96L73). Put plainly: Inhibition of N-terminal His-tagged NSD1 (1538 to 2696 residues) (unknown origin) expressed in baculovirus expression system at 1 uM using 3H-SAM as a substrate relative to control. The method in brief: as §1
Test [3] concerns the target Histone-lysine N-methyltransferase NSD2 (Homo sapiens) (UniProt O96028). Kind of test: Inhibition of NSD2 (2 to 1365 residues) (unknown origin) at 1 uM expressed in baculovirus expression system using 3H-SAM as a substrate relative to control. In short, it runs like this: as §1
The target of test [4] is Protein arginine N-methyltransferase 1 (Homo sapiens) (UniProt Q99873). Put plainly: Inhibition of N-terminal GST tagged PRMT1 (2 to 371 residues) (unknown origin) expressed in Escherichia coli at 1 uM using 3H-SAM as a substrate relative to control. The method in brief:
as §1

Test [5] addresses Protein arginine N-methyltransferase 6 (Homo sapiens) (UniProt Q96LA8). Kind of test: Inhibition of N-terminal His-tagged full-length recombinant PRMT6 (2 to 375 residues) (unknown origin) expressed in baculovirus expression system at 1 uM using 3H-SAM as a substrate relative to control. In short, it runs like this:
as §1

The target in test [6] is Protein arginine N-methyltransferase 7 (Homo sapiens) (UniProt Q9NVM4). Kind of test: Inhibition of N-terminal His-tagged full-length recombinant human PRMT7 (2 to 692 residues) expressed in baculovirus expression system at 1 uM using 3H-SAM as a substrate relative to control. In short, it runs like this: as §1
Protein arginine N-methyltransferase 7 (Homo sapiens), sequence (Q9NVM4 whole entry, the tested form may be a part): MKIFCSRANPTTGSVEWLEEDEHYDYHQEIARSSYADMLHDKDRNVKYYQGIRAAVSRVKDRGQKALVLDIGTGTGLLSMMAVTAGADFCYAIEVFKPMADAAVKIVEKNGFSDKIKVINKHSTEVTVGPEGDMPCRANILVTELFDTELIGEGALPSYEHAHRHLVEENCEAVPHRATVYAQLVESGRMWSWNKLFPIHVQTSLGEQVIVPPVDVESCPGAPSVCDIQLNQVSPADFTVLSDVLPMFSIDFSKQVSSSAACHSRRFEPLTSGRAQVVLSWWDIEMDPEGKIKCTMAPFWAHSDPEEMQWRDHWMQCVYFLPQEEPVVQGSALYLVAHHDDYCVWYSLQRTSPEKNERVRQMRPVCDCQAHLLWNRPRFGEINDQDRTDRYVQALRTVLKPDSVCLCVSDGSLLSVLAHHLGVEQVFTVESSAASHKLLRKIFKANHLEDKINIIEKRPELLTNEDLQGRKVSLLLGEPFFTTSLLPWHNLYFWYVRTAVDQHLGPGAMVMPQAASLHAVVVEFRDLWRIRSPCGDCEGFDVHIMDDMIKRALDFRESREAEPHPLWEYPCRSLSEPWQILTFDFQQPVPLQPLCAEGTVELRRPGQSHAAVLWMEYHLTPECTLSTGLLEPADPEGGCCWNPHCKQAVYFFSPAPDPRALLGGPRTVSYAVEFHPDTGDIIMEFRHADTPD
The target in test [7] is Histone-lysine N-methyltransferase SETD7 (Homo sapiens) (UniProt Q8WTS6). Put plainly: Inhibition of N-terminal and GST-tagged C-terminal His-tagged SET7/9 (2 to 366 residues) (unknown origin) expressed in Escherichia coli at 1 uM using 3H-SAM as a substrate relative to control. The method in brief: as §1
Histone-lysine N-methyltransferase SETD7 (Homo sapiens), sequence (Q8WTS6 whole entry, the tested form may be a part): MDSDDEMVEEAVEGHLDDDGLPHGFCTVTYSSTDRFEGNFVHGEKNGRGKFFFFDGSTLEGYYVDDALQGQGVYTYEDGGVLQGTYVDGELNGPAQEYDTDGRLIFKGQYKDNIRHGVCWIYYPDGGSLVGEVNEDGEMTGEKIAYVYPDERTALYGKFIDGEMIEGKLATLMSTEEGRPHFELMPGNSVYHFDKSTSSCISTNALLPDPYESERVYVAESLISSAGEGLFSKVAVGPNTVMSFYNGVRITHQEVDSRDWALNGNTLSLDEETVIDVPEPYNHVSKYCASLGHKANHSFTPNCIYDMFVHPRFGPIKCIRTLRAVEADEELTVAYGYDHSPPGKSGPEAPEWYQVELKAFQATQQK
The target in test [8] is Histone-lysine N-methyltransferase SETD2 (Homo sapiens) (UniProt Q9BYW2). Put plainly: Inhibition of SETD2 (unknown origin) at 1 uM using 3H-SAM as a substrate relative to control. The method in brief:
as §1

The target in test [9] is Histone-lysine N-methyltransferase SUV39H2 (Homo sapiens) (UniProt Q9H5I1). Kind of test: Inhibition of N-terminal fusion protein with C-terminal His-tagged SUV39H2 (46 to 410 residues) (unknown origin) expressed in Escherichia coli at 1 uM using 3H-SAM as a substrate relative to control. The method in brief:
as §1

The test system of the next test is K562. Put plainly: Down regulation of H3K9 dimethylation in human K562 cells at 0.2 to 5 uM incubated for 48 hrs by Western blot analysis. It counts as functional, cell-based. The note with it: dose 0.2-5 µM. For orientation: In western blotting, separated proteins are transferred to a membrane and probed.
In test [10] the target is T1, Histone-lysine N-methyltransferase EHMT2 (Homo sapiens) (UniProt Q96KQ7).
T1 sequence (whole entry): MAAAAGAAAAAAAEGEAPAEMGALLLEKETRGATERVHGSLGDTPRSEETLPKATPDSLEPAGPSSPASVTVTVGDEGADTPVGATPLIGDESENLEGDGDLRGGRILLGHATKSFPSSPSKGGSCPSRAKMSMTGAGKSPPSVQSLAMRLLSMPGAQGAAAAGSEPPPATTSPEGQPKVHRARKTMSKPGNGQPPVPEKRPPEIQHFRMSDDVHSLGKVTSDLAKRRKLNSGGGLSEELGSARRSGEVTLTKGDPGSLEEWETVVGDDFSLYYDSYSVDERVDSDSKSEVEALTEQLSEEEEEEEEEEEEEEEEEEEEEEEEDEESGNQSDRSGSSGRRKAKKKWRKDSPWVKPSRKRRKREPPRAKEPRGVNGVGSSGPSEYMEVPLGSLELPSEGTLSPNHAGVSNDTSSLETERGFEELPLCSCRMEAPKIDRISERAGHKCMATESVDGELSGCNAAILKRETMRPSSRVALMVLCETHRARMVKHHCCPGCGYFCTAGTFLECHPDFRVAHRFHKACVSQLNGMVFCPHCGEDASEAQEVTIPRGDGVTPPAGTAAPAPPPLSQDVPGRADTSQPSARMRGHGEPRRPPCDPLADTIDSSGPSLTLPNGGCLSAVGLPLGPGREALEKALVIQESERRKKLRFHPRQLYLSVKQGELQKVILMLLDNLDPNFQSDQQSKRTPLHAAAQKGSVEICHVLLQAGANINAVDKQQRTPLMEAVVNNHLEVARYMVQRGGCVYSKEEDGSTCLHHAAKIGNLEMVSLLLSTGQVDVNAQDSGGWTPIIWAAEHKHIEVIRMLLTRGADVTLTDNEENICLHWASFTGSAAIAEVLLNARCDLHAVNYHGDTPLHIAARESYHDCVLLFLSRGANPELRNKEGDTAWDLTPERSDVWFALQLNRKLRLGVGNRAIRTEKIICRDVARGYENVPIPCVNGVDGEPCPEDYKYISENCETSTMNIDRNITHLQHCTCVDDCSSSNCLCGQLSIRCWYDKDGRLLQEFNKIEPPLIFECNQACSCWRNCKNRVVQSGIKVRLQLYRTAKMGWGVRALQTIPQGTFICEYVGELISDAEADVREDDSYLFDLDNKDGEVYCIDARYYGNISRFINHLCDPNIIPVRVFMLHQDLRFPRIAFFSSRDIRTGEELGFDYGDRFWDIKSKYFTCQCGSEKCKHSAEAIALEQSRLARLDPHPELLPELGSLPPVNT
Put plainly: Inhibition of human G9a (913 to 1193 residues) using H3 peptide as substrate in presence of SAM cofactor by scintillation counting method. The note with it: time 5-45 min, TDE = time-dependent effect. In short, it runs like this: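 Contracted scintillation proximity assay following 3H-methyl transfer from SAM (1 μM) to H3 peptide (0.05 μM) by G9a or GLP (5 nM each), with preincubation times of 5, 15 or 45 min; four replicates.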

A further test relates to MDA-MB-231. Put plainly: Down regulation of H3K9 dimethylation in human MDA-MB-231 cells after 24 to 72 hrs by Western blot analysis. It counts as functional, cell-based. The following applies: dose 0.2-5 µM, time lower […], time upper 72.0 hrs, DDE = dose-dependent effect.

The source made the active and inactive calls. The calls are words filed in the database; no cut-off is given here. Bounds are passed on as bounds.

The term inhibition denotes the relative decrease from the control value, in per cent.

Histone-lysine N-methyltransferase SETD2 (Homo sapiens), sequence (Q9BYW2 whole entry): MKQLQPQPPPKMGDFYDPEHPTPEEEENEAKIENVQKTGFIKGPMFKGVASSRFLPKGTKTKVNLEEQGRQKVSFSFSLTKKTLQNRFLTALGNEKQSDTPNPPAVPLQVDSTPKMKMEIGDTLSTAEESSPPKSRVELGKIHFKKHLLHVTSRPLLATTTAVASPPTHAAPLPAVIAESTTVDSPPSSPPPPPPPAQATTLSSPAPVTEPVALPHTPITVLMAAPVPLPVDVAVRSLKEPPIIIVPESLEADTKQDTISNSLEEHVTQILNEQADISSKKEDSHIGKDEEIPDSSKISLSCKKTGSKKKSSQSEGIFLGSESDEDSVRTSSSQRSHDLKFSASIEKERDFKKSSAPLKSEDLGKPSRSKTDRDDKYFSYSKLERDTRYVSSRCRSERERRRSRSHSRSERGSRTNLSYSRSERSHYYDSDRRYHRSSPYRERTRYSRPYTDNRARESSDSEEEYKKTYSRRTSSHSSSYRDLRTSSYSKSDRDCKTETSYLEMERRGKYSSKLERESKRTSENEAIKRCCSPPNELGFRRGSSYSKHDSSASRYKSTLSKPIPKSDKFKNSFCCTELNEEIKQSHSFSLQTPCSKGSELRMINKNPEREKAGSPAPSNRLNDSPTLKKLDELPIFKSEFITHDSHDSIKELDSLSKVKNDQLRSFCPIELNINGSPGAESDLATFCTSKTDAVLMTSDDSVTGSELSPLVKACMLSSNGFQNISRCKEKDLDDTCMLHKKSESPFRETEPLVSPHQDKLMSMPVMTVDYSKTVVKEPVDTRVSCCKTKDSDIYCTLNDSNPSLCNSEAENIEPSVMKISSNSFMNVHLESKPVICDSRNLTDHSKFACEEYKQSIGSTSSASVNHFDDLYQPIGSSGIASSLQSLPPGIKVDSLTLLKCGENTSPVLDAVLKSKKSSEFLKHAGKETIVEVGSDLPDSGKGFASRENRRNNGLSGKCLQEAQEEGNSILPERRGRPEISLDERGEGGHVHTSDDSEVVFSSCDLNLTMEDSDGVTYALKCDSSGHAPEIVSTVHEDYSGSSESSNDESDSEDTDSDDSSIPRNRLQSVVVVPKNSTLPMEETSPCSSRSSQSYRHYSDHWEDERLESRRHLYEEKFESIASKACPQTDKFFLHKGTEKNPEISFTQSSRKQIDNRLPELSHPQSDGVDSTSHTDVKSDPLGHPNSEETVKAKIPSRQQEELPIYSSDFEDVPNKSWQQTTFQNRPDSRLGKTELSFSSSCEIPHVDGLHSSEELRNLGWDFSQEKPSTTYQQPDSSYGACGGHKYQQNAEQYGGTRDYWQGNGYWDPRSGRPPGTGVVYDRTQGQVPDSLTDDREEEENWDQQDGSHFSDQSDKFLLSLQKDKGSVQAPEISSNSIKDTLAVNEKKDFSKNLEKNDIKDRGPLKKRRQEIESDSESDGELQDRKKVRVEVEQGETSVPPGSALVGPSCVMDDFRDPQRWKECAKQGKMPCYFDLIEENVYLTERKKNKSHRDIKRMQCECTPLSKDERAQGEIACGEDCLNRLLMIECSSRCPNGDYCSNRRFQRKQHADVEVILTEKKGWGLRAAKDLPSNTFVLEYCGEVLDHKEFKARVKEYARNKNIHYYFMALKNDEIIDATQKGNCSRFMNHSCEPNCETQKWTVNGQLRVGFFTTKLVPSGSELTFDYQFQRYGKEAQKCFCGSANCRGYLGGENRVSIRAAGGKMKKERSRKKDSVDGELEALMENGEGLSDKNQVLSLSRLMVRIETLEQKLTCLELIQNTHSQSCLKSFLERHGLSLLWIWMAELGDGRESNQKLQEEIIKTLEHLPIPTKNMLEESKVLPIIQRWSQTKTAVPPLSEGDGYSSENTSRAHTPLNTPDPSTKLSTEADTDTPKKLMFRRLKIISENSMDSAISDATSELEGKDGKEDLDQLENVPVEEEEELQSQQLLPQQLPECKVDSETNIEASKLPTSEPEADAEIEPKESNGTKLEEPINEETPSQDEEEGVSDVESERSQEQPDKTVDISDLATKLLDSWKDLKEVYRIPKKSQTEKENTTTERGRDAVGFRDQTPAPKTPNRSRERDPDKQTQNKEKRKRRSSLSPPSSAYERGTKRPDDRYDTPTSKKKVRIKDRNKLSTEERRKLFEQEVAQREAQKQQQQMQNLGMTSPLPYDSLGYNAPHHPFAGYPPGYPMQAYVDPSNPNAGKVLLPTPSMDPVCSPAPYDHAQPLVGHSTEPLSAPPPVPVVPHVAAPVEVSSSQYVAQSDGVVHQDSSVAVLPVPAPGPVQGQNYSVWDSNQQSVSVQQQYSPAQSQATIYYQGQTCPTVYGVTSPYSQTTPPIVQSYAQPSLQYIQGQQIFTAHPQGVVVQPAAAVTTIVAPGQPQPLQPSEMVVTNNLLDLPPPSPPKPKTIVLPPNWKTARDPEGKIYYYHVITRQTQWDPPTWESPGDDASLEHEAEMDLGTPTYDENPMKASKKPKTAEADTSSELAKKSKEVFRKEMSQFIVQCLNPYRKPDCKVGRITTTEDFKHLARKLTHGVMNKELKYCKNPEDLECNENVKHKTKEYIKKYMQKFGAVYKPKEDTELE
Histone-lysine N-methyltransferase NSD2 (Homo sapiens), sequence (O96028 whole entry, the tested form may be a part): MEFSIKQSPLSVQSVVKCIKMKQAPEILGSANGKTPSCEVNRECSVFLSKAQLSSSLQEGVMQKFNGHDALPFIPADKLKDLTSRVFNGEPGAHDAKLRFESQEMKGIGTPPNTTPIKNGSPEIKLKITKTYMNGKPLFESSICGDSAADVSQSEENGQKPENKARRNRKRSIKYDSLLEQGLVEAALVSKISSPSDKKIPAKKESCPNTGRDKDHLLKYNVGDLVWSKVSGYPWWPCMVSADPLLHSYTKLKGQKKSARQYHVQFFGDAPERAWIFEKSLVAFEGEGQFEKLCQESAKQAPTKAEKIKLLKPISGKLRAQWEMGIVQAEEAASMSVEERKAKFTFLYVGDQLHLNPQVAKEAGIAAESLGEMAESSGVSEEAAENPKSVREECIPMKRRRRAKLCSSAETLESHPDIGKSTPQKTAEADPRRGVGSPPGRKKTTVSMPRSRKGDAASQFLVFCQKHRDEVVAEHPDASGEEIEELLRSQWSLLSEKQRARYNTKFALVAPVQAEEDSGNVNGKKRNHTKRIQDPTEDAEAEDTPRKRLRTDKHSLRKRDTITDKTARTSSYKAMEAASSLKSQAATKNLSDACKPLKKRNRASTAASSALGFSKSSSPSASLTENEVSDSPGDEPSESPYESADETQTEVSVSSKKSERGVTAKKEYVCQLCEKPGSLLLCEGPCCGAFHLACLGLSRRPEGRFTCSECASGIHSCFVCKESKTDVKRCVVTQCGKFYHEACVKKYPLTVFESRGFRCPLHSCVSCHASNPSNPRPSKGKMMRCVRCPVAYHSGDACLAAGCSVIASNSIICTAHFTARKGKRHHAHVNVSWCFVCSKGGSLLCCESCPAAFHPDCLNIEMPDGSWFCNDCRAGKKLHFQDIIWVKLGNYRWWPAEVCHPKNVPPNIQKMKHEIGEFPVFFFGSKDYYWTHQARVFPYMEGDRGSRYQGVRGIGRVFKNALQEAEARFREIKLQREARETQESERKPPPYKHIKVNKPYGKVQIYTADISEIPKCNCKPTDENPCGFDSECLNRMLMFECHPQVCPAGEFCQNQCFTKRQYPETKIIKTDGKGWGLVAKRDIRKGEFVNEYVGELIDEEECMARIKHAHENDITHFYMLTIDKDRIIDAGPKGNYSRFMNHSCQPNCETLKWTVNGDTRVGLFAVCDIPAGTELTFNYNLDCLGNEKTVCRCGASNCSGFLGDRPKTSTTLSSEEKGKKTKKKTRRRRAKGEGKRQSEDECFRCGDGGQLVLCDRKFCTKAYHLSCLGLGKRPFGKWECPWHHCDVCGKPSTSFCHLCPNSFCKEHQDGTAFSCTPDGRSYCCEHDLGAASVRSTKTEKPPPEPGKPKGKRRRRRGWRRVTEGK

Turning to `C=CC(=O)Nc1cc(NC2CCN(C(C)C)CC2)c2cc(OC)c(OCCCN3CCCC3)cc2n1`, the inhibition in test [1], in test [2], in [3], in [4], in [5] and in test [6] was less than 50% in each case. Further, the inhibition in [7] was less than 50%; in test [8], less than 50%; in test [9], less than 50%; in test [10] it was “Tde”. The result in the test with K562 was Active. The Activity result in the test on MDA-MB-231 is “Dde”.

The record behind these values is ChEMBL document CHEMBL5126600, “Discovery of the First-in-Class G9a/GLP Covalent Inhibitors” (J Med Chem, 2022).
